# Data reported in ChEMBL document CHEMBL1153856, “Synthesis and spectral characterization of a new class of N-(N-methylpiperazinoacetyl)-2,6-diarylpiperidin-4-ones: antimicrobial, analgesic and antipyretic studies” (2009).
# Columns and labels:
# Type in all cases: functional
# [1] = test system: Staphylococcus aureus; test: Antimicrobial activity against Staphylococcus aureus after 24 hrs by twofold serial dilution method
# How it was run: (§1)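 Twofold serial broth dilution in nutrient broth at pH 7.4 ± 0.2. Compound stocks were 1 mg/mL in DMSO, diluted 1:5 into seeded broth, then six serial dilutions. Inocula came from 24 h nutrient-agar cultures, final 10⁵ cfu/mL. Incubation was 37 ± 1 °C for 24 h, with growth and solvent controls. MIC was read visually; ciprofloxacin was the standard.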
# [2] = test system: Escherichia coli; test: Antimicrobial activity against Escherichia coli after 24 hrs by twofold serial dilution method; how it was run: as §1
# [3] = test system: Pseudomonas aeruginosa; test: Antimicrobial activity against Pseudomonas aeruginosa after 24 hrs by twofold serial dilution method; how it was run: as §1
# [4] = test system: Salmonella enterica subsp. enterica serovar Typhi str. CT18; test: Antimicrobial activity against Salmonella typhi after 24 hrs by twofold serial dilution method; how it was run: as §1
# [5] = test system: Klebsiella pneumoniae; test: Antimicrobial activity against Klebsiella pneumoniae after 24 hrs by twofold serial dilution method; how it was run: as §1
# [6] = test system: Candida albicans; test: Antimicrobial activity against Candida albicans after 72 to 96 hrs by twofold serial dilution method
# How it was run: (§2)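 Twofold serial broth dilution in Sabouraud dextrose broth at pH 5.6. Spores came from 1–7-day Sabouraud agar slants, final inoculum 1.1–1.5 × 10² cfu/mL. Compound stocks were 1 mg/mL in DMSO, diluted 1:5 into seeded broth, then six serial dilutions. Incubation was 28 ± 1 °C for 72–96 h, with growth and solvent controls. MIC was read visually; amphotericin B was the standard.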
# [7] = test system: Rhizopus; test: Antimicrobial activity against Rhizopus sp. after 72 to 96 hrs by twofold serial dilution method; how it was run: as §2
# [8] = test system: Aspergillus niger; test: Antimicrobial activity against Aspergillus niger after 72 to 96 hrs by twofold serial dilution method; how it was run: as §2
# [9] = test system: Aspergillus flavus; test: Antimicrobial activity against Aspergillus flavus after 72 to 96 hrs by twofold serial dilution method; how it was run: as §2
# [10] = test system: Mus musculus; test: Analgesic activity in albino mouse assessed as inhibition of acetic acid-induced writhing response at 30 mg/kg, po administered 1 hr prior to acetic acid challenge relative to control
# How it was run: (§3)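 Albino mice of both sexes, 20–25 g, n = 6 per group. Doses of 30, 60 or 90 mg/kg were given orally as suspensions in 1% sodium CMC. 1 h later, 1% acetic acid in normal saline (10 mL/kg) was injected ip. Complete extension of either hind limb counted as a writhe. Counting started 5 min after injection and ran 30 min. Results are % inhibition = [1 − T/C] × 100 versus vehicle controls, mean ± SEM.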
# [11] = test system: Mus musculus; test: Analgesic activity in albino mouse assessed as inhibition of acetic acid-induced writhing response at 60 mg/kg, po administered 1 hr prior to acetic acid challenge relative to control; how it was run: as §3
# [12] = test system: Mus musculus; test: Analgesic activity in albino mouse assessed as inhibition of acetic acid-induced writhing response at 90 mg/kg, po administered 1 hr prior to acetic acid challenge relative to control; how it was run: as §3
# [13] = test system: Rattus norvegicus; test: Antipyretic activity against brewer's yeast-induced hyperthermia in Wistar rat assessed as change in rectal temperature at 30 mg/kg, po after 30 mins
# How it was run: (§4)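 Wistar rats of both sexes, 200–250 g, received brewer's yeast in normal saline sc. Rectal temperature was taken with a digital thermometer (precision 0.1 °C). At 18 h, rats whose temperature had risen 0.3–0.5 °C were selected. Test compounds (30 or 60 mg/kg) or indomethacin (5 mg/kg) were given orally in 1% CMC; controls received vehicle only. Temperature was measured at 30, 60, 90, 120 and 150 min, mean ± SEM.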
# [14] = test system: Rattus norvegicus; test: Antipyretic activity against brewer's yeast-induced hyperthermia in Wistar rat assessed as change in rectal temperature at 30 mg/kg, po after 60 mins; how it was run: as §4
# [15] = test system: Rattus norvegicus; test: Antipyretic activity against brewer's yeast-induced hyperthermia in Wistar rat assessed as change in rectal temperature at 30 mg/kg, po after 90 mins; how it was run: as §4
# [16] = test system: Rattus norvegicus; test: Antipyretic activity against brewer's yeast-induced hyperthermia in Wistar rat assessed as change in rectal temperature at 30 mg/kg, po after 120 mins; how it was run: as §4
# [17] = test system: Rattus norvegicus; test: Antipyretic activity against brewer's yeast-induced hyperthermia in Wistar rat assessed as change in rectal temperature at 30 mg/kg, po after 150 mins; how it was run: as §4
# [18] = test system: Rattus norvegicus; test: Antipyretic activity against brewer's yeast-induced hyperthermia in Wistar rat assessed as change in rectal temperature at 60 mg/kg, po after 30 mins; how it was run: as §4
# [19] = test system: Rattus norvegicus; test: Antipyretic activity against brewer's yeast-induced hyperthermia in Wistar rat assessed as change in rectal temperature at 60 mg/kg, po after 60 mins; how it was run: as §4
# [20] = test system: Rattus norvegicus; test: Antipyretic activity against brewer's yeast-induced hyperthermia in Wistar rat assessed as change in rectal temperature at 60 mg/kg, po after 90 mins; how it was run: as §4
# [21] = test system: Rattus norvegicus; test: Antipyretic activity against brewer's yeast-induced hyperthermia in Wistar rat assessed as change in rectal temperature at 60 mg/kg, po after 120 mins; how it was run: as §4
# [22] = test system: Rattus norvegicus; test: Antipyretic activity against brewer's yeast-induced hyperthermia in Wistar rat assessed as change in rectal temperature at 60 mg/kg, po after 150 mins; how it was run: as §4
SMILES,MIC [1] [µg/mL],MIC [2] [µg/mL],MIC [3] [µg/mL],MIC [4] [µg/mL],MIC [5] [µg/mL],MIC [6] [µg/mL],MIC [7] [µg/mL],MIC [8] [µg/mL],MIC [9] [µg/mL],inhibition in vivo at 30 mg/kg [10] [%],inhibition in vivo at 60 mg/kg [11] [%],inhibition in vivo at 90 mg/kg [12] [%],Activity [13] [°C],Activity [14] [°C],Activity [15] [°C],Activity [16] [°C],Activity [17] [°C],Activity [18] [°C],Activity [19] [°C],Activity [20] [°C],other results
COc1ccc(C2C(C)C(=O)C(C)C(c3ccc(OC)cc3)N2C(=O)CN2CCN(C)CC2)cc1 (stereo unspecified),12.5,25,50,100,25,6.25,25,25,12.5,46.2,59.1,38.7,38.1,38.01,37.95,37.8,37.7,38.01,38.95,37.9,Activity [21]: 37.85 °C; Activity [22]: 37.6 °C
CCC1C(=O)CC(c2ccccc2)N(C(=O)CN2CCN(C)CC2)C1c1ccccc1 (stereo unspecified),100,> 200,200,100,50,100,> 200,200,> 200,8,4.5,1.2,38.27,38.22,38.15,38.01,38.98,38.25,38.2,38.1,Activity [21]: 38.95 °C; Activity [22]: 38.9 °C
CC1C(=O)CC(c2ccccc2)N(C(=O)CN2CCN(C)CC2)C1c1ccccc1 (stereo unspecified),> 200,100,> 200,200,200,> 200,> 200,100,100,6.3,15.6,17.7,38.25,38.2,38.1,38.03,38.01,38.2,38.1,38.02,Activity [21]: 38.01 °C; Activity [22]: 38.95 °C
C[C@@H]1[C@H](O)[C@@H](C)/C=C/C=C/C=C/C=C/C=C/C=C/C=C/[C@H](O[C@@H]2O[C@H](C)[C@@H](O)[C@H](N)[C@@H]2O)C[C@@H]2O[C@](O)(C[C@@H](O)C[C@@H](O)[C@H](O)CC[C@@H](O)C[C@@H](O)CC(=O)O[C@H]1C)C[C@H](O)[C@H]2C(=O)O [AMPHOTERICIN B],–,–,–,–,–,25,25,50,50,–,–,–,–,–,–,–,–,–,–,–,–
CC(=O)Oc1ccccc1C(=O)O [ASPIRIN],–,–,–,–,–,–,–,–,–,44.8,57.9,38.6,–,–,–,–,–,–,–,–,–
O=C(O)c1cn(C2CC2)c2cc(N3CCNCC3)c(F)cc2c1=O [CIPROFLOXACIN],–,25,–,50,25,–,–,–,–,–,–,–,–,–,–,–,–,–,–,–,–
